This is an account of results in ChEMBL document CHEMBL1155016, “Locking the two ends of tetrapeptidic HTLV-I protease inhibitors inside the enzyme” (Bioorg Med Chem, 2008).

One experiment has as its target Protease (Human T-cell leukemia virus type I, UniProt Q82134, L40I). The experiment is described as follows: Inhibition of HTLV1 protease L40I mutant. Summed up:
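HTLV-I protease carrying the L40I substitution, which blocks autolysis and stabilises the enzyme; run by the group's earlier reported protocol; potency given as IC50 in nM.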

The target of experiment [1] is Protease (Human immunodeficiency virus 1) (UniProt Q9YQ12). Kind of experiment: Inhibition of HIV1 protease at 50 nM.
Chain of Protease (Human immunodeficiency virus 1) (Q9YQ12 as listed by the source): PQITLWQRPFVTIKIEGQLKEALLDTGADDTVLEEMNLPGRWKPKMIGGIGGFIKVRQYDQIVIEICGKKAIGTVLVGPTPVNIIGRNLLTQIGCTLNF

Starred links: 1 amine or outer side, 2 acyl side, 3 side chain; linkers in the order of their positions; H or OH if unused. Non-standard residues stand in square brackets, D forms with d. Residues, ends and D or L forms follow the SMILES beside them. X1 = O=C([C@@H](O)[C@H](Cc1ccccc1)N[*:1])[*:2]; Thz(5,5-Me2) = CC1(C)SCN[C@@H]1C(=O)O; Phg = N[C@H](C(=O)O)c1ccccc1; Tle = CC(C)(C)[C@H](N)C(=O)O A value given as a limit tells only on which side of the number the result lay.

Chain of Protease (Q82134 entry or part of it L40I): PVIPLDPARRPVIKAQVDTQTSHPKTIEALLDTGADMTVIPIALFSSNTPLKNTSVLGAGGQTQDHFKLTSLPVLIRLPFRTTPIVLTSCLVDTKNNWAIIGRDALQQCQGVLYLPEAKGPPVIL

For orientation: IC50 means the concentration that inhibits the measured activity by half. A word on the inhibition: it is the share of the control response that was lost under treatment. A higher inhibition goes with a strong effect. `CC[C@H](C)[C@H](NC(=O)[C@H]1N(C(=O)[C@@H](O)[C@H](Cc2ccccc2)NC(=O)[C@@H](NC(=O)[C@@H](NC(C)=O)c2ccccc2)C(C)(C)C)CSC1(C)C)C(N)=O` (Ac-[Phg][Tle][X1][Thz(5,5-Me2)]I-NH2) yielded an IC50 against Protease of 0.144 µM. In experiment [1], this compound had an inhibition of more than 98%.

`CC(C)CC(=O)N[C@H](C(=O)N[C@H](C(=O)N[C@@H](Cc1ccccc1)[C@H](O)C(=O)N1CSC(C)(C)[C@H]1C(=O)NC(C)C(C)(C)C)C(C)(C)C)c1ccccc1` (stereo partly specified): the half-inhibitory concentration (IC50) on Protease was 0.084 µM. The same compound registered an inhibition in experiment [1] of more than 98%.

With `CC(C)C(C)NC(=O)[C@H]1N(C(=O)[C@@H](O)[C@H](Cc2ccccc2)NC(=O)[C@@H](NC(=O)[C@@H](NC(=O)C(C)(C)C)c2ccccc2)C(C)(C)C)CSC1(C)C` (stereo partly specified), the half-maximal inhibitory concentration (IC50) on Protease was determined as 0.133 µM. This compound returned an inhibition in experiment [1] of more than 98%.

In turn, `CC(C)C(=O)N[C@H](C(=O)N[C@H](C(=O)N[C@@H](Cc1ccccc1)[C@H](O)C(=O)N1CSC(C)(C)[C@H]1C(=O)NCC(C)(C)C)C(C)(C)C)c1ccccc1` came in with an IC50 on Protease of 0.078 µM. Further, the inhibition in experiment [1] is more than 98%.

`CC(C)(C)C(=O)N[C@H](C(=O)N[C@H](C(=O)N[C@@H](Cc1ccccc1)[C@H](O)C(=O)N1CSC(C)(C)[C@H]1C(=O)NCC1CC1)C(C)(C)C)c1ccccc1`: the 50% inhibitory concentration (IC50) at Protease worked out at 0.187 µM. The compound also yielded an inhibition in experiment [1] of more than 98%.

At Protease, `CC(C)(C)[C@H](NC(=O)[C@@H](N)c1ccccc1)C(=O)N[C@@H](Cc1ccccc1)[C@H](O)C(=O)N1CSC(C)(C)[C@H]1C(=O)NCC1CC1` showed an IC50 of 0.928 µM. In experiment [1], this compound came in with an inhibition of more than 98%.

The compound `CC(C)CNC(=O)[C@H]1N(C(=O)[C@@H](O)[C@H](Cc2ccccc2)NC(=O)[C@@H](NC(=O)[C@@H](NC(=O)C(C)C)c2ccccc2)C(C)(C)C)CSC1(C)C` showed an IC50 against Protease of 0.094 µM. In addition, the inhibition in experiment [1] was more than 98%.

On to `CC(C)CNC(=O)[C@H]1N(C(=O)[C@@H](O)[C@H](Cc2ccccc2)NC(=O)[C@@H](NC(=O)[C@@H](NC(=O)CC(C)C)c2ccccc2)C(C)(C)C)CSC1(C)C`, for which the IC50 at Protease was determined as 0.102 µM. In experiment [1], this compound registered an inhibition of more than 98%.
